Assay outcomes: PubChem BioAssay, several laboratories
CSC inhib = blocks cancer stem cells; cancer stem cell-like cells viability, luminescence; inhibition, % at 7.5 µM; hit rate 1.1% among 300,000; in the data active = inhibition above about 75%; inconclusive = no clear call, values can overlap the other calls; tested in HMLE shEcad cells
SKKanGAS inh = blocks kanamycin growth of S. pyogenes SKKanGAS strain | BacTiter-Glo, 6 h | inhibition, % at 7.5 µM | hit rate 1.3% among 300,000 | AID 1662;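 active = mean replicate score, as percent of positive control median, at least 50; inconclusive = mean below 50 but one replicate at or above 50; inactive = mean and every replicate below 50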;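 also: strain carries kanamycin resistance gene driven by streptokinase promoter and grows in 40 µg/ml kanamycin; loss of luminescence reflects streptokinase promoter inhibition or plain growth inhibition; 0% = median of DMSO wells and 100% = positive control at its reference dose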
Beta apoptosis = blocks beta cell apoptosis | protection from apoptosis, % (no concentration beside the values) | hit rate 0.8% among 300,000 | INS-1E cytokine-induced death, ATP luminescence, 48 h; percent of positive-control rescue, neutral wells zero;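 active = Every replicate reaches about 75%, or at least half do and their mean reaches it too, limit read from the data; inconclusive = At least half of replicates reach the limit but their mean does not; inactive = Under half of replicates reach the limit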;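 also: 0% = cytokine-treated negative control wells and 100% = positive control rescue; higher means more ATP so stronger rescue from cytokine killing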
Mdm2-MdmX inh = disrupts the human Mdm2-MdmX interaction; hit rate 3% among 330,000; inhibition, % at 8 µM; SaOS-2 split-luciferase Mdm2/MdmX complementation, luminescence; AID 485346; O15151+Q00987;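 active = inhibition of at least 50% at 8 µM in the primary screen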
Target sequence (O15151 whole entry, looked up): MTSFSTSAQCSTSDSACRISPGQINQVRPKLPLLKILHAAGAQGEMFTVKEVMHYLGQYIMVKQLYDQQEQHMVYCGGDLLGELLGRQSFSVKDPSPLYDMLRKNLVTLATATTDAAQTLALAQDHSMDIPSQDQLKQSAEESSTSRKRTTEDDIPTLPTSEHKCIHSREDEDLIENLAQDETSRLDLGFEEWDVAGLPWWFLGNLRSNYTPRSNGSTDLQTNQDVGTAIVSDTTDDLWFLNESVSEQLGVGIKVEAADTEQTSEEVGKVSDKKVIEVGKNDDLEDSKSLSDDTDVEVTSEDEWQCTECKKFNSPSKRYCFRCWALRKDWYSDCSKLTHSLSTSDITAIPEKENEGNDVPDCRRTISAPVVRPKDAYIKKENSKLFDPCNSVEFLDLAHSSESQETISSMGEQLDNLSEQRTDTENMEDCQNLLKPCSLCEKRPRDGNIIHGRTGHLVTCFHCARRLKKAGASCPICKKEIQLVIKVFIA
Target sequence (Q00987 whole entry, looked up): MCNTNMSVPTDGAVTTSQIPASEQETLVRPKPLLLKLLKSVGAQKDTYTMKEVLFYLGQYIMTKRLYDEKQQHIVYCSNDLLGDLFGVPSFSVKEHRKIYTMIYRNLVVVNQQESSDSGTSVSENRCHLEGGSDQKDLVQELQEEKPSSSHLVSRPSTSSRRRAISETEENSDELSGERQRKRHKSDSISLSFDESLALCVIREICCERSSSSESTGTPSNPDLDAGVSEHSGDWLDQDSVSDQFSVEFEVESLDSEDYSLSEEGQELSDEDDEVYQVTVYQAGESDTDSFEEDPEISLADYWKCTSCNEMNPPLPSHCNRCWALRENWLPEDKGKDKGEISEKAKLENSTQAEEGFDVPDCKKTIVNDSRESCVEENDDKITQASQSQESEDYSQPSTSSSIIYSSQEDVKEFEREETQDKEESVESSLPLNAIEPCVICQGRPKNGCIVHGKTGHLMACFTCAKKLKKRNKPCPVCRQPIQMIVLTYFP
T cruzi repl = blocks replication of Trypanosoma cruzi. T. cruzi beta-gal in NIH3T3, luminescence, 90 h. inhibition, % (concentration not given with the values). hit rate 1.4% among 300,000;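 active = mean inhibition across valid replicates above about 55%, limit read from the data; inconclusive = mean below that limit but half or more replicates reach it; inactive = mean below it, under half of replicates reach it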;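 also: signal also drops with host cell toxicity which is not excluded here; 0% = plate median of DMSO wells and 100% = zero luminescence signal; higher percent means less beta-gal luminescence so fewer parasites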
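System: Mouse NIH/3T3 fibroblasts infected with β-gal-expressing T. cruzi Tulahuen C4 | Quantity: NIH/3T3 cells, 5,000 per well | Reagent: 5000 reporter trypomastigotes per well | Dosing: Compound pinned at 50 nL/well, DMSO | Schedule: 3 h host attachment, then at least 90 h co-culture | Detection: GalScreen luminescence, 60 min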
Calb FLC = C. albicans growth modulation with fluconazole; C. albicans CaCi-2 (fluconazole-resistant clinical isolate) + fluconazole, Alamar Blue growth, 48 h; growth inhibition, % (test concentration not listed); hit rate 0.57% among 300,000; AID 1979;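 active = growth inhibition above about 58% in most replicates, limit read from the data, passing the limit was not always enough; inconclusive = exactly half the replicates above a set limit; inactive = most replicates below a set limit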;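 also: all wells also contain fluconazole at 8 µg/ml as a sub-toxic cotreatment; 0% = median of DMSO wells and 100% = median of geldanamycin control wells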
Mdm2-MdmX conf = human Mdm2/MdmX binding inhibition, confirmed; shares compounds with Mdm2-MdmX inh; luminescent assay; inhibition, % at 8 µM; hit rate 55% among 10,000; in the data active = inhibition above about 40%
FLuc counter = counter-screen for Mdm2/MdmX inhibitors: full-length luciferase | inhibition, % at 8 µM | hit rate 77% among 6,200 | SaOS-2 full-length luciferase counterscreen, luminescence | shares compounds with Mdm2-MdmX inh | AID 504607;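 active = mean inhibition at 8 µM reaching about 37%, which flags the compound as non-specific, limit read from the data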;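 also: p53-null SaOS-2 cells with luciferase driven by a doxycycline-inducible promoter; compound on cells about two nights before reading with doxycycline added after day one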
An asterisk follows results filed as active; u = inconclusive; x = no result given. Compounds with a hit are over-represented: about 5.7% of the library has one in this group of screens.

SMILES | CSC inhib | SKKanGAS inh | Beta apoptosis | Mdm2-MdmX inh | T cruzi repl | Calb FLC | Mdm2-MdmX conf | others
COc1ccc(C(=O)c2c(C(F)(F)F)oc3c2C(=O)c2ccccc2C3=O)cc1OC | 101.5* | 99.8* | x | 85.7* | 64.7* | -18.4 | 71.5* | FLuc counter=6.4
COc1ccc(CCn2c(=N)c(C(=O)NC3CCCC3)cc3c(=O)n4ccccc4nc32)cc1 | -3.3 | -6.9 | -0.6 | 51.6* | 2.4 | -1.6 | -0.5
CC(=O)N1CCN(c2ncnc3sc(-c4ccccc4)cc23)CC1 | 18.8 | 5.7 | -3.7 | 20.9 | 3.6 | 24.6 | x
C#CCOCCOCCOCCNc1nc(N2CCN(C(=O)CCCCCCCCCCNC(=O)Cn3cc(C[C@@H](C)O)nn3)CC2)nc(N2CCN(C(=O)CCCCCCCCCCNC(=O)[C@@H]([C@H](C)CC)n3cc(CCCCCN)nn3)CC2)n1 | 124.0* | x | 84.3* | 97.8* | x | x | 77.0* | FLuc counter=27.2
COc1ccc(-n2nnnc2SCC(=O)Nc2cccc(O)c2)cc1 | -8.2 | -6.9 | -1.8 | 12.9 | -6.8 | 23.1 | x
O=C(c1cccc([N+](=O)[O-])c1)N1CCN(c2n[nH]c(=O)[nH]c2=O)CC1 | x | -7.2 | -6.6 | 4.4 | -7.1 | -2.0 | x
COc1ccc(CN2C(=NC(=O)C3CCCCC3)SC3CS(=O)(=O)CC32)cc1 (stereo not drawn) | 1.3 | 0.7 | -2.1 | 32.6 | -5.8 | 3.2 | x
Cc1ccc(Nc2cc(C)nc(NCc3ccccc3)n2)cc1 | u | 0.5 | 105.1* | 56.8* | 61.2* | 7.7 | 35.1
Cn1nc(C(F)(F)F)c(C#N)c1N1CCN(c2ccc(F)cc2)CC1 | -15.9 | -3.0 | -4.8 | 56.3* | -23.7 | -2.7 | 20.4
C[C@]12c3[nH]c4ccc(Cl)cc4c3CCN1C(=O)[C@@H](CC(=O)NCC13CC4CC(CC(C4)C1)C3)C[C@@H]2C(=O)N1CCOCC1 | x | x | x | 66.0* | x | x | 21.8
Nc1nc(Cl)cc(NCCc2ccc(O)cc2)n1 | 17.1 | -0.7 | 1.6 | 27.2 | -23.7 | 10.6 | x
CCN(CC)c1nc2ccccc2n(Cc2cccc(OC)c2)c1=O | 3.1 | 23.2 | -0.9 | -12.0 | 12.3 | -0.6 | x
COc1ccc(Cn2c(=S)[nH]c3cc(C(=O)NCc4cccnc4)ccc3c2=O)cc1 | 29.4 | 3.5 | 11.3 | 74.3* | 2.9 | 1.1 | -8.0
Cc1cc2c(cc1C)-c1nnc(-c3ccc4ccccc4n3)n1C(C)(C)C2 | -8.3 | 4.1 | 0.6 | 69.8* | 7.0 | -6.5 | -0.8
CCNc1c(NC(=O)C2CCC(C)CC2)c(=O)oc2ccccc12 (stereo not drawn) | x | 4.9 | 3.5 | 8.0 | 3.6 | -1.8 | x
Cc1ccc(N(C(=O)Cc2cccs2)C(C(=O)NC2CCCC2)c2ccncc2)cc1 (stereo not drawn) | 5.4 | -8.8 | 0.8 | -8.7 | 11.7 | -17.3 | x
CC(C)c1ccccc1OCC(=O)Nc1cc(S(=O)(=O)N2CCOCC2)ccc1N1CCCC1 | -3.1 | -0.8 | 3.3 | 22.3 | 32.0 | 0.3 | x
O=C(CCl)N(Cc1ccccc1)c1ccccc1 | 5.9 | -10.6 | -4.0 | 96.3* | 48.2 | 24.5 | 96.3* | FLuc counter=55.4*
CCn1c(=O)cc(SCC(=O)N2CCN(C(=O)c3ccco3)CC2)c2ccccc21 | -4.4 | 4.1 | -6.7 | 53.2* | 10.5 | 3.7 | 32.1
COc1cc(-c2nnc(COc3ccc4cc(Br)ccc4c3)o2)cc(OC)c1OC | 18.6 | 5.8 | x | 60.5* | -9.3 | -12.0 | 8.5
Cc1ccc(-c2nc(-c3ccccc3)no2)c(Cl)c1 | 6.2 | 11.1 | x | 51.8* | -13.1 | -5.8 | 62.2* | FLuc counter=162.5*
COc1ccc(NC(=O)c2ccc(CN3CCN(c4ccccc4)CC3)cc2)cc1 | -3.0 | 4.9 | 3.6 | 38.2 | 22.3 | -5.1 | x
CCOc1ccc(-n2c(=O)c3c4c(sc3n(CC(=O)NCc3ccco3)c2=O)CCC4)cc1 | 1.6 | 9.8 | -2.2 | 72.8* | 16.0 | -0.5 | 0.1
Cc1cc(C)c2c(c1)c1nnc(SCCN3CCCCC3)nc1n2C | x | -4.5 | x | 29.4 | 29.6 | 0.7 | x
O=C(NCc1cc(C(F)(F)F)ccc1Cl)c1cccc2c1C(=O)c1ccc(Cl)cc1S2(=O)=O | x | x | 9.3 | 54.2* | x | x | 1.4
SMILES | CSC inhib | SKKanGAS inh | Beta apoptosis | Mdm2-MdmX inh | T cruzi repl | Calb FLC | Mdm2-MdmX conf | others
O=C1c2ccccc2C2=Nc3ccccc3SC(c3ccc(Cl)cc3)C12 (stereo not drawn) | 126.9* | 78.3* | 95.1* | 87.2* | 47.5 | 6.5 | 47.4* | FLuc counter=78.1*
Cc1ccc(N)cc1O | -0.7 | x | -1.9 | 6.5 | x | x | x
CCN1CCCC1CN(Cc1cc2ccc(C)cc2[nH]c1=O)C(=S)Nc1ccc(OC)cc1 (stereo not drawn) | -12.4 | -8.1 | -9.7 | -8.2 | 14.7 | 21.6 | x
COc1cccc(N2CCN(C(=O)c3ccc(CS(=O)c4ccccc4Cl)o3)CC2)c1 (stereo not drawn) | 52.2 | 13.3 | 20.9 | 70.1* | 19.7 | 4.5 | 50.8* | FLuc counter=102.2*
C=CCNc1nc(C(=O)OCC(=O)NCc2cccc(Cl)c2)cs1 | -4.2 | x | -4.4 | -10.9 | x | x | x
Cc1cc(C2CCCCC2)n(O)c(=O)c1 | 104.8* | x | 87.8* | 73.9* | x | x | 57.8* | FLuc counter=32.2
O=C(C(=O)c1ccc(O)cc1)c1ccccc1 | -4.4 | 3.8 | -11.7 | 17.9 | -3.0 | 2.6 | x
Cc1ccc(N2C(=O)N3[C@H](c4ccc(F)cc4)[C@@H]4C(=O)N(C5CCCCC5)C(=O)[C@@H]4[C@]3(Cc3ccccc3)C2=O)cc1 | -13.6 | -1.8 | x | 60.9* | 18.1 | 9.9 | 70.0* | FLuc counter=57.3*
Nc1nc2ncc(CNc3ccc(C(=O)N[C@@H](CCC(=O)O)C(=O)O)cc3)nc2c(=O)[nH]1 | 13.5 | -0.2 | x | 21.2 | -7.3 | -1.2 | x
Cc1ccc(C(=O)Nc2cccc(C(=O)N/N=C/c3ccc(F)cc3)c2)cc1 | 6.7 | 7.8 | 2.8 | -21.9 | 3.5 | -1.0 | x
Nc1c(N(CCC2=CCCCC2)C(=O)c2ccco2)c(=O)[nH]c(=O)n1Cc1ccccc1 | 4.7 | 0.6 | 0.0 | 4.0 | 12.8 | -1.6 | x
COc1ccc(C(=O)N(C)CCCC2CCCC2)cc1OC1CCN(C(C)=O)CC1 | 21.8 | 3.4 | -2.2 | 1.9 | 38.9 | -1.2 | x
Nc1nc2c(nc(SCc3ccccc3Br)n2[C@@H]2O[C@H](CO)[C@@H](O)[C@H]2O)c(=O)[nH]1 | -8.9 | 1.5 | -2.6 | -1.6 | -6.3 | 2.1 | x
Cc1ccc(S(=O)(=O)Nc2nc3ccccc3nc2Nc2cccc(S(=O)(=O)N3CCCC3)c2)cc1 | 114.4* | 66.3* | 30.6 | 53.5* | -7.5 | 0.1 | 50.6* | FLuc counter=93.0*
COc1ccc(OCC(=O)Nc2ccccc2-c2ccccc2)cc1 | 52.8 | -17.7 | x | 52.7* | 23.6 | 10.1 | 59.4* | FLuc counter=62.1*
COc1ccc(S(=O)(=O)N2CCCCC2)cc1NC(=O)C1CC1C (stereo not drawn) | x | x | x | -11.8 | x | x | x
Cc1ccc2c(c1)C(=O)C(=O)N2Cc1ccc(C(F)(F)F)cc1 | 53.2 | x | -12.9 | 72.0* | x | x | 13.5
